From PubChem
Only some compounds are listed: those with a hit (about 4.1% of all), similar ones and a draw of the others.
Mdm2 MdmX PPI: inhibitors of human Mdm2-MdmX association, primary screen, cell-based, luminescence, split luciferase, SaOS-2, uHTS; inhibition, % at 8 µM; SaOS-2 split-luciferase Mdm2/MdmX complementation; hit rate 3% among 330,000;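 active = inhibition of at least 50% at 8 µM in the primary screen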
UPR XBP1 act: activators of adaptive XBP1 UPR arm, primary screen, cell-based, CHO-XBP1 luciferase reporter, luminescence, uHTS. IRE1-XBP1 UPR activation; percent of tunicamycin response, DMSO as zero. activation, % at 20 µM. hit rate 0.33% among 330,000;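 active = versus positive control, 20 µM dose yields 30% or more activation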
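Material: CHO cell line with stable XBP1 luciferase reporter; schedule: 16-18 h cell attachment at 37 °C, then 6 h compound exposure; signal: glow luminescence from Steady-Glo reagent; medium: serum-containing F12 medium, 10% FBS; benchmarks: tunicamycin 10 µg/mL and vehicle-only wells; read-out: percent activation relative to tunicamycin reference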
UBC13 polyUb: UBC13 polyubiquitin chain formation inhibitors, primary screen, biochemical, TR-FRET, uHTS | AID 485273, 2010 | inhibition, % at 20 µM | hit rate 0.47% among 330,000 | Ubiquitin-conjugating enzyme E2 N (Homo sapiens), P61088; in the data active = inhibition above about 45%, passing the limit was not always enough
UPR CHOP act: activators of apoptotic CHOP UPR arm, primary screen, cell-based, CHO-CHOP luciferase reporter, luminescence, uHTS | hit rate 0.34% among 330,000 | UPR activation; percent of tunicamycin response over DMSO baseline | activation, % at 10 µM;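 active = at 10 µM dose, activation of 40% or more, normalized to positive control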
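Assay system: CHO cells with stable CHOP pathway luciferase reporter; Buffer or medium: F12 plus 10% serum; Times: 16-18 h cell attachment, then 6 h compound exposure, 37 °C; Signal: luciferase luminescence; Read-out basis: percent activation relative to tunicamycin control; Control set: tunicamycin high control, DMSO low control.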
Apaf1 inhib: inhibitors of human Apaf-1 apoptosome, primary screen, biochemical, DEVD-Rh110 fluorescence, uHTS; Apoptotic protease-activating factor 1 (Homo sapiens), O14727; reconstituted apoptosome caspase-3 activity; inhibition, % at 20 µM; hit rate 0.71% among 330,000; AID 489030, 2010; active = inhibition of at least 40% at 20 µM
Target sequence (O14727 whole entry, looked up): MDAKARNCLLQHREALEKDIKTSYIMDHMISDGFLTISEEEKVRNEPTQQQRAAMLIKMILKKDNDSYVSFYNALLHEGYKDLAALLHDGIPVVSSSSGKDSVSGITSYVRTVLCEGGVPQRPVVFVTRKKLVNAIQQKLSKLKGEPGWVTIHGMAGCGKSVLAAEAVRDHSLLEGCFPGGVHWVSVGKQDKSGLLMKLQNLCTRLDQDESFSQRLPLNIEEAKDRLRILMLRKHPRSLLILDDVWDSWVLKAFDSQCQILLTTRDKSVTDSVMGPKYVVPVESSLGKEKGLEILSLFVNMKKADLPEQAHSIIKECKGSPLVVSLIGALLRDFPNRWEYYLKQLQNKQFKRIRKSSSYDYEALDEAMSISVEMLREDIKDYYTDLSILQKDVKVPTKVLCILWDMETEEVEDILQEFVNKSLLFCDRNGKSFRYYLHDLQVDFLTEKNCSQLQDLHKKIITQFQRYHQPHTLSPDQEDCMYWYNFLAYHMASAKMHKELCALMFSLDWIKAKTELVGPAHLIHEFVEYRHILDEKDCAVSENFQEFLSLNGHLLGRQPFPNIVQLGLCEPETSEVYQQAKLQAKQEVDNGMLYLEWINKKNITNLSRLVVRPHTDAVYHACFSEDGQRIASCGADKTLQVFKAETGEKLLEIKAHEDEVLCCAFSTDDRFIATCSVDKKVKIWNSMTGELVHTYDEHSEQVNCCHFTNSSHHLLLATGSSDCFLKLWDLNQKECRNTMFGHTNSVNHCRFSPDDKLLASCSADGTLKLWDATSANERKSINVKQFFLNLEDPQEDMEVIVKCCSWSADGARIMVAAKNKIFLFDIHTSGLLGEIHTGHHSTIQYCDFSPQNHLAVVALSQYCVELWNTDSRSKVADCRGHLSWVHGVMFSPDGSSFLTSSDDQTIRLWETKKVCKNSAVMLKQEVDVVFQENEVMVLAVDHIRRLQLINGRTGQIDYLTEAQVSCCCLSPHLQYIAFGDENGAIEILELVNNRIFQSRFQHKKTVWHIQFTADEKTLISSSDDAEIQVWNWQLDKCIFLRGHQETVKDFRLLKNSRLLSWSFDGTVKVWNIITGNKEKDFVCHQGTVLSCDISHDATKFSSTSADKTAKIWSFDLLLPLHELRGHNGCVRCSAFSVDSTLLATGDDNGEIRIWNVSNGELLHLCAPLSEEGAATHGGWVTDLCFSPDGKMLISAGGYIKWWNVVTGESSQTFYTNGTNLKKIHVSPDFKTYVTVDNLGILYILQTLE
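Material: cell-free apoptosome with Apaf-1, procaspase-3 and caspase-9; Buffer or medium: Hepes pH 7.5 with detergent and BSA; Reagent: cytochrome c trigger plus (Z-DEVD)2-Rh110 caspase-3 substrate; Times: compound with Apaf-1, dATP, procaspase-3 30 min, then 50 min reaction, room temperature; Technique: Rh110 fluorescence intensity.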
XBP1 UPR conf: IRE1-XBP1 UPR arm activators, confirmation, cell-based, CHO-XBP1 luciferase reporter, luminescence, single concentration. shares compounds with UPR XBP1 act. activation, % at 20 µM. hit rate 63% among 1,000. AID 485299, 2010;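 active = reporter signal at least 30% of the positive control's activation in two or more of four replicate wells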
Each line names hits and unclear results; the compound was inactive in the other large screens (follow-up assays come after a bar, where shown).

CC(C)(C)OC(=O)N[C@@H](C(=O)OC(C)(C)C)c1ccc(Br)cc1	none
CCOC(=O)CC(=O)CSc1nc(-c2ccc3c(c2)OCO3)cc(C(F)(F)F)c1C#N	UPR XBP1 act 37.6 | XBP1 UPR conf inactive
CCCCC1CCC(C(=O)N(CC(C)C)c2c(N)n(CCCC)c(=O)[nH]c2=O)CC1 (stereo unspecified)	UPR XBP1 act 39.2 | XBP1 UPR conf 37.9
Cc1ccc(C(=O)Nc2cc(S(=O)(=O)N3CCOCC3)ccc2N2CCCC2)cc1	UPR XBP1 act 35.4 | XBP1 UPR conf 37.7
C[C@H](NC(=O)c1nc[nH]c1C(=O)N1CCN(c2ccccc2)CC1)C(=O)OCc1ccccc1	none
CCN(CC)CCn1c(SCC(=O)Nc2ccc(F)cc2)nc2c(sc3ccccc32)c1=O	UPR XBP1 act 165.9 | XBP1 UPR conf 227.9
CCCCCCSc1cc(-c2nc3ccc(Cl)cn3c2NCCCC)ccc1OC	none
CCNC(=O)c1c(NC(=O)c2cc(-c3cc(C)ccc3O)n[nH]2)sc2c1CCCC2	UPR XBP1 act 42.3 | XBP1 UPR conf 74.6
O=C(O)CC(C(=O)Nc1ccc(Cl)cc1)N1CCCCCC1 (stereo unspecified)	none
Cc1cc(C=C2C(=O)c3ccccc3C2=O)c(C)n1-c1ccc(C(=O)O)cc1	none
COc1ccc(/C=N/NC(=O)c2cccc(S(=O)(=O)N3CCCC3)c2)cc1O	none
O=C(N/N=C/c1ccc(Cl)cc1)c1sccc1OCc1ccc(F)cc1	UPR XBP1 act 50.4 | XBP1 UPR conf 55.2
COCCNC(=O)C(=O)NCC1OCCCN1S(=O)(=O)c1cccs1 (stereo unspecified)	none
O=[N+]([O-])c1cccc(/C=C/c2nc(C=Nc3ccccc3)c(O)o2)c1	UPR XBP1 act 35.7 | XBP1 UPR conf inactive
Cc1ccc(NC(=O)ON=C2CCCC2)cc1	none
Cc1ccc2nc(/C(C#N)=C/c3ccc(O)c(O)c3)[nH]c2c1	UPR XBP1 act 43.0 | XBP1 UPR conf 33.1
Cn1nc(C(F)(F)F)cc1C(=O)NC1CCCCCC1	none
COc1ccccc1C(=O)COC(=O)CNS(=O)(=O)c1ccc(C)cc1	none
O=[N+]([O-])c1ccccc1/C=C/C=N/n1c(-c2cc(-c3ccccc3)n[nH]2)n[nH]c1=S	UPR XBP1 act 38.9 | XBP1 UPR conf inactive
COc1ccc2c(c1)CCc1c-2nc2ccccc2c1N1CCOCC1	none
Cc1nnc(SCC(=O)NC(C)c2ccccc2)[nH]c1=O (stereo unspecified)	none
CC(C)C[C@H](NC(=O)c1[nH]cnc1C(=O)N[C@@H](Cc1ccccc1)C(=O)OCc1ccccc1)C(=O)OCc1ccccc1	none
Cc1ccc(NC2=C(Cl)C(=O)OC2OC(C)C)c(C)c1 (stereo unspecified)	UPR XBP1 act 35.8 | XBP1 UPR conf inactive
COc1cc(C(=O)Nc2ccc(C#N)cc2)c([N+](=O)[O-])cc1OC	none
COc1ccc(OC)c(C2CC(c3c(-c4ccccc4)c4cc(Cl)ccc4[nH]c3=O)=NN2S(C)(=O)=O)c1 (stereo unspecified)	UPR XBP1 act 54.5 | XBP1 UPR conf inactive
O=C(CSc1ccc2nnc(-c3ccc(Cl)cc3)n2n1)N1CCc2ccccc21	UPR XBP1 act 30.0 | XBP1 UPR conf inactive
CC1=C(C(=O)NCc2ccccn2)C2(CCC(C)CC2)OC1=O (stereo unspecified)	none
Cc1cc(C(=O)N/N=C/c2ccc(-c3cccc(Br)c3)o2)n[nH]1	UPR XBP1 act 31.9 | XBP1 UPR conf inactive
N#Cc1cnn2c1nc(N1CCCCC1)c1ccccc12	UPR XBP1 act 46.8 | XBP1 UPR conf 41.2
CC(=O)Nc1ccc2nc(-c3ccccc3)cn2c1	none
COc1ccc(-n2c(SCC(N)=O)nnc2-c2ccc(NS(=O)(=O)c3ccc(C)cc3)cc2)cc1	none
COc1cc(C(=O)O)ccc1OCc1ccncc1	none
COc1ccc(-c2cc(C(=O)Nc3c(C)nn(Cc4ccc(Cl)cc4)c3C)no2)cc1	UPR XBP1 act 48.6 | XBP1 UPR conf inactive
CS(=O)(=O)N1CCC(c2noc(-c3ccc(C(F)(F)F)cc3)n2)CC1	none
CC(=O)c1cc2c(cc1NC(=O)c1ccccc1C)OCO2	none
N#Cc1ccc(-c2ccc(Cl)cc2)nc1SCC(=O)c1cccc(Cl)c1	UPR XBP1 act 122.1 | XBP1 UPR conf 369.1
CN1C(=O)C2(c3ccccc31)c1c(oc3ccccc3c1=O)C(=O)N2CCCO (stereo unspecified)	none
COc1ccc(-c2nc3scc(-c4ccc(OC)c(OC)c4)c3c(=O)o2)cc1	UPR XBP1 act 41.5 | XBP1 UPR conf 47.3
COc1cccc(OCC(=O)NNC(=O)C(=O)N2CCCC2)c1	none
COc1cc(/C=C2/C(=N)N3C=CSC3=NC2=O)ccc1OCCCOc1cc(C)ccc1C	UPR XBP1 act 85.1 | XBP1 UPR conf 129.1
COc1ccc(-c2cn[nH]c2-c2ccc(OCC(=O)NN)cc2O)cc1OC	none
Cc1cc(NC(=O)CSc2ccc(-c3nc4cc(C)c(C)cc4[nH]3)cn2)no1	UPR XBP1 act 58.1 | XBP1 UPR conf 30.9
O=C(CC1Nc2ccccc2NC1=O)c1ccccc1 (stereo unspecified)	none
CC(C)(C)OC(=O)NCCCC[C@H](NC(=O)c1nc[nH]c1C(=O)NCc1ccccc1)C(=O)OC(C)(C)C	none
Cc1ccc(C)c(N2CCN(C(=O)c3cc(S(=O)(=O)N4CCOCC4)ccc3F)CC2)c1	UPR XBP1 act 33.2 | XBP1 UPR conf inactive
COc1ccc(C2CC(c3c(-c4ccccc4)c4cc(Cl)ccc4[nH]c3=O)=NN2S(C)(=O)=O)cc1 (stereo unspecified)	UPR XBP1 act 49.9 | XBP1 UPR conf 139.9
COc1ccc(OC)c2sc(NC(=O)c3ccc(Cl)s3)nc12	UPR XBP1 act 96.6 | XBP1 UPR conf inactive
COc1ccc(Cl)cc1Nc1nc(N)nc(C(F)(F)F)n1	none
Cc1cc(C)c2c(n1)sc1c(-c3ccccc3)c(C#N)c(N)nc12	UPR XBP1 act 90.6 | XBP1 UPR conf 47.8
CC(C)NC[C@@H](O)COc1cccc2ccccc12	none
Cc1nnc(SCC(=O)n2c3c(c4ccccc42)CCCC3)s1	none
